This note sets out measurements from ChEMBL document CHEMBL4177546, “Development of a Selective Inhibitor of Protein Arginine Deiminase 2” (J Med Chem, 2017).

What is called EC50 is the concentration at which the effect is half-maximal.

For data set [1], the target named is T1, Protein-arginine deiminase type-2 (Homo sapiens, UniProt Q9Y2J8). The data set is described as follows: Binding affinity to human PAD2 expressed in HEK293T cells assessed as protein occupancy preincubated for 15 mins followed by ionomycin addition measured after 1 hr in presence of CaCl2 by RIBFA probe based SDS-PAGE analysis. The class given is cell-based. An outline of the steps: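 Adherent HEK293T/PAD2 cells at 80–90% confluence in HBS with 2 mM CaCl₂ at 37 °C. Inhibitor (in DMSO) added for 15 min, then ionomycin (0.5 μM final) for 1 h. Cells washed and lysed in 1% Triton X-100. Lysate (2 μg/μL) labelled with RIBFA probe (2 μM) plus 2 mM CaCl₂ for 1 h at 37 °C. PAD2 occupancy expressed relative to DMSO control.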
T1 sequence (Q9Y2J8 whole entry): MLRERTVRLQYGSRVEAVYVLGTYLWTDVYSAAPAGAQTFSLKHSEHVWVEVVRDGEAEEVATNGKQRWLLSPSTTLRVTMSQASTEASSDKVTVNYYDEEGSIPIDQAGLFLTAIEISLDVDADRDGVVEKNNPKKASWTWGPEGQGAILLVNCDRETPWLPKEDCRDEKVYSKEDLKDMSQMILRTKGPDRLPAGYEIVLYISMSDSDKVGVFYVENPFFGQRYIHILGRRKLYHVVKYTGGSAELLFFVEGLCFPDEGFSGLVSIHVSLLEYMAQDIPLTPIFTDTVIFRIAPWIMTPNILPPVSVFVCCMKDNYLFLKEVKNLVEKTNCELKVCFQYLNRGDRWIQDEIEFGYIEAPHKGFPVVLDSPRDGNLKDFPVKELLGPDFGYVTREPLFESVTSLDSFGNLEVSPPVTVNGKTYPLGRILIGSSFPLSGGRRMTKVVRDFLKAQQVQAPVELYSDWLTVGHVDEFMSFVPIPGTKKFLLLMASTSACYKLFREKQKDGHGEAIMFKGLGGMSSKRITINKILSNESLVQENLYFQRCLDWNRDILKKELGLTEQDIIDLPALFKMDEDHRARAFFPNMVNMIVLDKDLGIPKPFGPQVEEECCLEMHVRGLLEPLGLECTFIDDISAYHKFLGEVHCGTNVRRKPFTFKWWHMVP

Data set [2] addresses T1, Protein-arginine deiminase type-2. The data set is described as follows: Binding affinity to human PAD2 expressed in HEK293T cells assessed as protein occupancy at 25 uM preincubated for 15 mins followed by ionomycin addition measured after 1 hr in presence of CaCl2 by RIBFA probe based SDS-PAGE analysis relative to control. Type of data set: cell-based. An outline of the steps: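 Adherent HEK293T/PAD2 cells at 80–90% confluence in HBS with 2 mM CaCl₂ at 37 °C. Inhibitor (in DMSO) added for 15 min, then ionomycin (0.5 μM final) for 1 h. Cells washed and lysed in 1% Triton X-100. Lysate (2 μg/μL) labelled with RIBFA probe (2 μM) plus 2 mM CaCl₂ for 1 h at 37 °C. Gel resolved and fluorescence scanned (~546/579 nm). PAD2 occupancy expressed relative to DMSO control.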

Data set [3] has the same target. As to the kind of experiment: Binding affinity to human PAD2 expressed in HEK293T cells assessed as decrease in histone H3 citrulination incubated for 3 hrs in presence of ionomycin/CaCl2 by SDS-PAGE analysis. The class given is cell-based. The procedure, abridged:
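HEK293T stably overexpressing human PAD2, 4 × 10⁵ cells in HBS, given ionomycin (10 μM), CaCl₂ (1 mM) and varying inhibitor concentrations (1% DMSO) for 3 h. Lysed with 1% Triton X-100 and sonicated at 0 °C. 1 μg protein run on SDS-PAGE, western blotted with antibodies to histone H3 and to citrullinated H3 (Cit 2,8,17), and imaged on Licor. EC50 taken from CitH3 intensity.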

A short description of data set [4]: Safety index, ratio of compound EC50 to BB-Cl-amide EC50 for cytotoxicity against HEK293T cells. The class given is cell-based, HEK-293T. The following applies: human, read-out: Ratio EC50.
Data set [5] is filed under the species Homo sapiens. The data set is described as follows: Selectivity ratio of Kinact/Ki for recombinant His6-tagged PAD1 (unknown origin) to Kinact/Ki for recombinant full length N-terminal GST-tagged human PAD4 expressed in Escherichia coli Rosetta cells. The procedure, abridged:
(§1)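 Enzyme at 2.0 μM (PAD1, PAD2, PAD4) or 5.0 μM (PAD3) incubated at 37 °C with various inhibitor concentrations in 50 mM HEPES, 10 mM CaCl₂, 2 mM DTT, pH 7.6. Timed aliquots moved into substrate mix: 10 mM BAEE, or 10 mM BAA for PAD3. […] Selectivity ratios taken from these values.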

Data set [6] is filed under the species Homo sapiens. The data set is described as follows: Selectivity ratio of Kinact/Ki for recombinant human PAD2 expressed in Escherichia coli BL21(DE3)pLysS cells to Kinact/Ki for recombinant full length N-terminal GST-tagged human PAD4 expressed in Escherichia coli Rosetta cells. The procedure, abridged: as §1
The species named for data set [7] is Homo sapiens. The data set is described as follows: Selectivity ratio of Kinact/Ki for recombinant His6-tagged PAD3 (unknown origin) to Kinact/Ki for recombinant full length N-terminal GST-tagged human PAD4 expressed in Escherichia coli Rosetta cells. An outline of the steps: as §1
Data set [8] is filed under the species Homo sapiens. The data set is described as follows: Selectivity ratio of Kinact/Ki for recombinant human PAD2 expressed in Escherichia coli BL21(DE3)pLysS to Kinact/Ki for recombinant His6-tagged PAD3 (unknown origin). An outline of the steps:
as §1

The species named for data set [9] is Homo sapiens. As to the kind of experiment: Selectivity ratio of Kinact/Ki for recombinant His6-tagged PAD1 (unknown origin) to Kinact/Ki for recombinant human PAD2 expressed in Escherichia coli BL21(DE3)pLysS cells. An outline of the steps:
as §1

For data set [10], the species on record is Homo sapiens. The data set is described as follows: Selectivity ratio of Kinact/Ki for recombinant His6-tagged PAD3 (unknown origin) to Kinact/Ki for recombinant human PAD2 expressed in Escherichia coli BL21(DE3)pLysS cells. An outline of the steps:
as §1

Data set [11] is filed under the species Homo sapiens. The data set is described as follows: Selectivity ratio of Kinact/Ki for recombinant full length N-terminal GST-tagged human PAD4 expressed in Escherichia coli Rosetta cells to Kinact/Ki for recombinant human PAD2 expressed in Escherichia coli BL21(DE3)pLysS cells. The procedure, abridged:
as §1

Data set [12] is filed under the species Homo sapiens. The data set is described as follows: Selectivity ratio of Kinact/Ki for recombinant His6-tagged PAD1 (unknown origin) to Kinact/Ki for recombinant His6-tagged PAD3 (unknown origin). An outline of the steps:
as §1

The species entered for data set [13] is Homo sapiens. As to the kind of experiment: Selectivity ratio of Kinact/Ki for recombinant full length N-terminal GST-tagged human PAD4 expressed in Escherichia coli Rosetta to Kinact/Ki for recombinant His6-tagged PAD3 (unknown origin). The procedure, abridged: as §1
For data set [14], the species on record is Homo sapiens. The data set is described as follows: Selectivity ratio of Kinact/Ki for recombinant human PAD2 expressed in Escherichia coli BL21(DE3)pLysS cells to Kinact/Ki for recombinant His6-tagged PAD1 (unknown origin). An outline of the steps: as §1
The target of data set [15] is Protein-arginine deiminase type-4 (Homo sapiens) (UniProt Q9UM07). The data set is described as follows: Ratio of Kinact to Ki for recombinant full length N-terminal GST-tagged human PAD4 expressed in Escherichia coli Rosetta cells preincubated for 10 mins followed by BAEE substrate addition measured after 15 mins by COLDER assay. The procedure, abridged: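 Enzyme at 2.0 μM (PAD1, PAD2, PAD4) or 5.0 μM (PAD3) incubated at 37 °C with various inhibitor concentrations in 50 mM HEPES, 10 mM CaCl₂, 2 mM DTT, pH 7.6. Timed aliquots moved into substrate mix: 10 mM BAEE, or 10 mM BAA for PAD3. Selectivity ratios taken from these values.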
Protein-arginine deiminase type-4 (Homo sapiens), sequence (Q9UM07 whole entry): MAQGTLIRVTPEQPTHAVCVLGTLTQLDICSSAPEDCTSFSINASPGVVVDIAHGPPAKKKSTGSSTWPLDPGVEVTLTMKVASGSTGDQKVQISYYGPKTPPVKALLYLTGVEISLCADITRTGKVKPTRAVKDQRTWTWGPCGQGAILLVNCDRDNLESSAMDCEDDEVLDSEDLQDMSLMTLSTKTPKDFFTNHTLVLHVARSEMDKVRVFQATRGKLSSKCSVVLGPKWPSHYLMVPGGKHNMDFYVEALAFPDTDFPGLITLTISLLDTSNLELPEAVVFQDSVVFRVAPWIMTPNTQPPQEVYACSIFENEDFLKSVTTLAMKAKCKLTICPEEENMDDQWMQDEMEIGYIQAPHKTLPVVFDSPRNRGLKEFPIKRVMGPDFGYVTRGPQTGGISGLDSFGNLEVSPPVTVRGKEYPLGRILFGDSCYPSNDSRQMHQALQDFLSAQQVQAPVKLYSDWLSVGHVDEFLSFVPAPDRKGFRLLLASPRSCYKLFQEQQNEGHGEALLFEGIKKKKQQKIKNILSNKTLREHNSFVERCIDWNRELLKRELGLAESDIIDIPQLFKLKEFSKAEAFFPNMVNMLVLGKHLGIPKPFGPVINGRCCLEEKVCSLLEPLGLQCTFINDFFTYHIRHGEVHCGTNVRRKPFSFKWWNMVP

Take `CCOc1cccc2c1nc([C@H](CCCNC(=N)CF)NC(=O)c1cccc3c1C(=O)NC3)n2C`: the figures for the EC50 in data set [1] and in data set [3] were 8.3 µM and 2.7 µM, respectively. Further, the Activity in data set [2] was more than 60%. The selectivity ratio in data set [4] is more than 30. The Selectivity ratio in the data set listed under Homo sapiens [5] turned out to be 65; in the data set filed under Homo sapiens [6], 95; in the data set listed under Homo sapiens [7], 1.2; in the data set filed under Homo sapiens [8], 79.

Consider `N=C(CCl)NCCC[C@H](NC(=O)c1ccccc1C(=O)O)c1nc2ccccc2[nH]1`, for which the Selectivity ratio came to 8.3 in the data set listed under Homo sapiens [9], 6.2 in the data set filed under Homo sapiens [10] and 9 in the data set filed under Homo sapiens [11].

With `N=C(CF)NCCC[C@H](NC(=O)c1ccccc1C(=O)O)c1nc2ccccc2[nH]1`, the figures for the Selectivity ratio in the data set filed under Homo sapiens [9], in the data set filed under Homo sapiens [10] and in the data set filed under Homo sapiens [11] were 11, 4.3 and 16, respectively.

With `CCN1Cc2cccc(C(=O)N[C@@H](CCCNC(=N)CF)c3nc4ccccc4[nH]3)c2C1=O`, the figures for the Selectivity ratio in the data set filed under Homo sapiens [9], in the data set listed under Homo sapiens [10] and in the data set listed under Homo sapiens [11] were 3.4, 1 and 1, respectively.

As for `COc1cccc2c1nc([C@H](CCCNC(=N)CF)NC(=O)c1cccc3c1C(=O)NC3)n2C`, the EC50 worked out at 9.5 µM in [1] and 0.4 µM in data set [3]. For the same compound, the Activity in data set [2] was more than 60%. Further, in data set [4], the selectivity ratio is more than 30. The Selectivity ratio in the data set listed under Homo sapiens [6] came out at 15; in the data set filed under Homo sapiens [12], 29; in the data set filed under Homo sapiens [8], 47; in the data set listed under Homo sapiens [13], 3.2; in the data set filed under Homo sapiens [14] it was 1.6.

Take `N=C(CF)NCCC[C@H](NC(=O)c1ccc(-c2ccccc2)cc1)c1nc2ccccc2[nH]1`: the Ratio in data set [15] stood at 3750 M⁻¹ min⁻¹. The EC50 in [1] is 20.6 µM.

In the case of `COc1ccc2c(c1)nc([C@H](CCCNC(=N)CF)NC(=O)c1cccc3c1C(=O)NC3)n2C`, the EC50 in [1] turned out to be 5.9 µM; in data set [3], 2.1 µM. Moreover, the Activity in data set [2] is more than 60%. Also, the selectivity ratio in data set [4] was more than 30. Also, the figures for the Selectivity ratio in the data set listed under Homo sapiens [12], in the data set filed under Homo sapiens [8] and in the data set filed under Homo sapiens [13] were 121, 114 and 1.2, respectively.

Regarding `CCn1c([C@H](CCCNC(=N)CF)NC(=O)c2cccc3c2C(=O)NC3)nc2c(OC)cccc21`, the concentration for a half-maximal effect (EC50) in data set [1] stood at 7.6 µM; in data set [3], 2.4 µM. The Activity in [2] was more than 60%. Also, the selectivity ratio in [4] is more than 30. Further, the Selectivity ratio is 38 in the data set filed under Homo sapiens [5], 32 in the data set filed under Homo sapiens [6] and 1 in the data set filed under Homo sapiens [7].
